{"source": "ChEMBL document CHEMBL1811786", "about": "“Identification of MK-5710 ((8aS)-8a-methyl-1,3-dioxo-2-[(1S,2R)-2-phenylcyclo- propyl]-N-(1-phenyl-1H-pyrazol-5-yl)hexahydro-imidazo[1,5-a]pyrazine-7(1H)-carboxamide), a potent smoothened antagonist for use in Hedgehog pathway dependent malignancies, part 2” (Bioorg Med Chem Lett, 2011)", "key": {"Mus musculus [1]": {"system": "Mus musculus", "experiment": "Toxicity in mouse medulloblastoma allograft model assessed as body weight loss at 80 mg/kg, po bid for 3 weeks", "type": "organism-based", "parameters": "dose 80 mg/kg, route oral", "conditions": "in vivo, 504 h", "how_it_was_run": "(§1)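 Primary mouse medulloblastoma allograft, subcutaneous. Mice randomized when tumors averaged 400 mm³. Oral dosing for 3 weeks, bid at 40, 80, 120 or 160 mg/kg, or 80 mg/kg qd. Compound given as a suspension in 0.24% SDS/0.5% Methocel, with a BID vehicle control. Tumor volume tracked over days; body weight, physical signs and mortality monitored.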"}, "[2]": {"experiment": "AUC in mouse at 160 mg/kg, po", "type": "ADME, organism-based", "parameters": "dose 160 mg/kg, route oral", "conditions": "plasma"}, "[3]": {"experiment": "Half life in rat", "type": "ADME, organism-based", "conditions": "in vivo"}, "[4]": {"experiment": "Half life in dog", "type": "ADME, organism-based, Canis lupus familiaris", "conditions": "in vivo"}, "[5]": {"experiment": "AUC in mouse at 40 mg/kg, po", "type": "ADME, organism-based", "parameters": "dose 40 mg/kg, route oral", "conditions": "plasma"}, "Medulloblastoma cell [6]": {"system": "Medulloblastoma cell", "experiment": "Antitumor activity against primary mouse medulloblastoma allograft model assessed as tumor growth inhibition at 120 mg/kg, po bid for 3 weeks", "type": "functional, organism-based", "parameters": "dose 120 mg/kg", "how_it_was_run": "as §1"}, "[7]": {"experiment": "Volume of distribution at steady state in rat", "type": "ADME, organism-based", "conditions": "in vivo, read-out: Vdss"}, "Protein smoothened [8]": {"target": "T1, Protein smoothened (Homo sapiens, UniProt Q99835)", "T1 sequence (Q99835 whole entry)": "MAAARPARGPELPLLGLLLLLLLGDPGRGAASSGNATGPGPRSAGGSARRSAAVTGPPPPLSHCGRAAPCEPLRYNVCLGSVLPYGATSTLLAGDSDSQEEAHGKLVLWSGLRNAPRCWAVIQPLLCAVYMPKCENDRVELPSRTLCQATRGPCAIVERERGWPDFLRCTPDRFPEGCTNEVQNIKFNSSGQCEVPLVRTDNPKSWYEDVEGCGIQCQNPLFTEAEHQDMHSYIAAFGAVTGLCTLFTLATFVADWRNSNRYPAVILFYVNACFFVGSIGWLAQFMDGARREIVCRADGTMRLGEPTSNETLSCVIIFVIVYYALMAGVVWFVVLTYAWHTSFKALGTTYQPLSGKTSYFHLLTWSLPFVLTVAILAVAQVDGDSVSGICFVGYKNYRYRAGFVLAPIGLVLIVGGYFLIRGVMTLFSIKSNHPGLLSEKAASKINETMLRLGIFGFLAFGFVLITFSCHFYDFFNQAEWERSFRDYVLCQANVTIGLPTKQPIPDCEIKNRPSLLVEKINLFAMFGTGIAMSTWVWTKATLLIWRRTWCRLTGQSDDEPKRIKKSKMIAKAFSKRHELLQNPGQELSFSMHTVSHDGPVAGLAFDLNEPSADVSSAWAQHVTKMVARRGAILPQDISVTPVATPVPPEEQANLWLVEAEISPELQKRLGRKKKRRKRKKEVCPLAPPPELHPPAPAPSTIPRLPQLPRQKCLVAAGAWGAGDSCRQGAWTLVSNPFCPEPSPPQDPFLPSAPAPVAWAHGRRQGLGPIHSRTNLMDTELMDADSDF", "experiment": "Displacement of BODIPY-cyclopamine from human Smo expressed in HEK293 cells in presence of 20% normal human serum", "type": "cell-based", "how_it_was_run": "(§2)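 Competition binding: displacement of fluorescently labeled bodipy-cyclopamine from recombinant human Smo expressed in HEK-293 cells. Run in 2% fetal calf serum and, separately, in 20% normal human serum. IC50 values are means of at least five experiments.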"}, "Mus musculus [9]": {"system": "Mus musculus", "experiment": "Toxicity in mouse medulloblastoma allograft model assessed as mortality at 80 mg/kg, po bid for 3 weeks", "type": "organism-based", "parameters": "dose 80 mg/kg, route oral", "conditions": "in vivo, 504 h", "how_it_was_run": "(§3)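 Primary mouse medulloblastoma allografts grown subcutaneously; mice were randomized once tumors averaged 400 mm³. The compound was given orally as a suspension in 0.24% SDS/0.5% Methocel, either bid for 3 weeks or 80 mg/kg qd. Tolerability was monitored by body-weight loss, visible physical signs and mortality.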"}, "Mus musculus [10]": {"system": "Mus musculus", "experiment": "Toxicity in mouse medulloblastoma allograft model assessed as body weight loss at 160 mg/kg, po bid for 3 weeks", "type": "organism-based", "parameters": "dose 160 mg/kg, route oral", "conditions": "in vivo, 504 h", "how_it_was_run": "as §1"}, "Medulloblastoma cell [11]": {"system": "Medulloblastoma cell", "experiment": "Antitumor activity against primary mouse medulloblastoma allograft model assessed as tumor growth inhibition at 80 mg/kg, po bid for 3 weeks", "type": "functional, organism-based", "parameters": "dose 80 mg/kg", "how_it_was_run": "as §1"}, "[12]": {"experiment": "Oral bioavailability in dog", "type": "ADME, organism-based, Canis lupus familiaris", "conditions": "in vivo"}, "[13]": {"experiment": "Oral bioavailability in rat", "type": "ADME, organism-based", "conditions": "in vivo"}, "[14]": {"experiment": "Plasma protein binding in human assessed as unbound fraction", "type": "ADME, cell-free"}, "[15]": {"experiment": "Volume of distribution at steady state in dog", "type": "ADME, organism-based, Canis lupus familiaris", "conditions": "in vivo, read-out: Vdss"}, "Medulloblastoma cell [16]": {"system": "Medulloblastoma cell", "experiment": "Antitumor activity against primary mouse medulloblastoma allograft model assessed as tumor growth inhibition at 80 mg/kg, po qd for 3 weeks", "type": "functional, organism-based", "parameters": "dose 80 mg/kg", "how_it_was_run": "as §1"}, "Rattus norvegicus": {"species_on_record": "Rattus norvegicus", "experiment": "Clearance in rat", "type": "ADME, organism-based", "conditions": "in vivo"}, "[17]": {"experiment": "AUC in mouse at 80 mg/kg, po", "type": "ADME, organism-based", "parameters": "dose 80 mg/kg, route oral", "conditions": "plasma"}, "Medulloblastoma cell [18]": {"system": "Medulloblastoma cell", "experiment": "Antitumor activity against primary mouse medulloblastoma allograft model assessed as tumor growth inhibition at 160 mg/kg, po bid for 3 weeks", "type": "functional, organism-based", "parameters": "dose 160 mg/kg", "how_it_was_run": "as §1"}, "Mus musculus [19]": {"system": "Mus musculus", "experiment": "Toxicity in mouse medulloblastoma allograft model assessed as visible physical signs at 40 mg/kg, po bid for 3 weeks", "type": "organism-based", "parameters": "dose 40 mg/kg, route oral", "conditions": "in vivo, 504 h", "how_it_was_run": "as §3"}, "Mus musculus [20]": {"system": "Mus musculus", "experiment": "Toxicity in mouse medulloblastoma allograft model assessed as body weight loss at 120 mg/kg, po bid for 3 weeks", "type": "organism-based", "parameters": "dose 120 mg/kg, route oral", "conditions": "in vivo, 504 h", "how_it_was_run": "as §1"}, "Canis familiaris": {"species_on_record": "Canis familiaris", "experiment": "Clearance in dog", "type": "ADME, organism-based, Canis lupus familiaris", "conditions": "in vivo"}, "Protein smoothened [21]": {"target": "T1, Protein smoothened", "experiment": "Displacement of BODIPY-cyclopamine from human Smo expressed in HEK293 cells in presence of 2% fetal calf serum", "type": "cell-based", "how_it_was_run": "as §2"}, "Mus musculus [22]": {"system": "Mus musculus", "experiment": "Toxicity in mouse medulloblastoma allograft model assessed as visible physical signs at 160 mg/kg, po bid for 3 weeks", "type": "organism-based", "parameters": "dose 160 mg/kg, route oral", "conditions": "in vivo, 504 h", "how_it_was_run": "as §3"}, "Mus musculus [23]": {"system": "Mus musculus", "experiment": "Toxicity in mouse medulloblastoma allograft model assessed as visible physical signs at 120 mg/kg, po bid for 3 weeks", "type": "organism-based", "parameters": "dose 120 mg/kg, route oral", "conditions": "in vivo, 504 h", "how_it_was_run": "as §3"}, "Mus musculus [24]": {"system": "Mus musculus", "experiment": "Toxicity in mouse medulloblastoma allograft model assessed as body weight loss at 80 mg/kg, po qd for 3 weeks", "type": "organism-based", "parameters": "dose 80 mg/kg, route oral", "conditions": "in vivo, 504 h", "how_it_was_run": "as §1"}, "Mus musculus [25]": {"system": "Mus musculus", "experiment": "Toxicity in mouse medulloblastoma allograft model assessed as body weight loss at 40 mg/kg, po bid for 3 weeks", "type": "organism-based", "parameters": "dose 40 mg/kg, route oral", "conditions": "in vivo, 504 h", "how_it_was_run": "as §1"}, "Mus musculus [26]": {"system": "Mus musculus", "experiment": "Toxicity in mouse medulloblastoma allograft model assessed as visible physical signs at 80 mg/kg, po qd for 3 weeks", "type": "organism-based", "parameters": "dose 80 mg/kg, route oral", "conditions": "in vivo, 504 h", "how_it_was_run": "as §3"}, "Mus musculus [27]": {"system": "Mus musculus", "experiment": "Toxicity in mouse medulloblastoma allograft model assessed as mortality at 160 mg/kg, po bid for 3 weeks", "type": "organism-based", "parameters": "dose 160 mg/kg, route oral", "conditions": "in vivo, 504 h", "how_it_was_run": "as §3"}, "Mus musculus [28]": {"system": "Mus musculus", "experiment": "Inhibition of Shh pathway in mouse medulloblastoma allograft model assessed as reduction in tumor Gli-1 mRNA expression at 80 mg/kg, po administered as single dose measured after 4 to 12 hrs", "type": "functional", "how_it_was_run": "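Tumor-bearing medulloblastoma mice given a single oral 80 mg/kg dose. Tumor biopsies taken at timepoints up to 24 h; Hh-pathway inhibition measured as reduction of Gli-1 mRNA.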"}, "Mus musculus [29]": {"system": "Mus musculus", "experiment": "Toxicity in mouse medulloblastoma allograft model assessed as mortality at 40 mg/kg, po bid for 3 weeks", "type": "organism-based", "parameters": "dose 40 mg/kg, route oral", "conditions": "in vivo, 504 h", "how_it_was_run": "as §3"}, "Mus musculus [30]": {"system": "Mus musculus", "experiment": "Toxicity in mouse medulloblastoma allograft model assessed as mortality at 80 mg/kg, po qd for 3 weeks", "type": "organism-based", "parameters": "dose 80 mg/kg, route oral", "conditions": "in vivo, 504 h", "how_it_was_run": "as §3"}, "Mus musculus [31]": {"system": "Mus musculus", "experiment": "Toxicity in mouse medulloblastoma allograft model assessed as visible physical signs at 80 mg/kg, po bid for 3 weeks", "type": "organism-based", "parameters": "dose 80 mg/kg, route oral", "conditions": "in vivo, 504 h", "how_it_was_run": "as §3"}, "Medulloblastoma cell [32]": {"system": "Medulloblastoma cell", "experiment": "Antitumor activity against primary mouse medulloblastoma allograft model assessed as tumor growth inhibition at 40 mg/kg, po bid for 3 weeks", "type": "functional, organism-based", "parameters": "dose 40 mg/kg", "how_it_was_run": "as §1"}, "Mus musculus [33]": {"system": "Mus musculus", "experiment": "Toxicity in mouse medulloblastoma allograft model assessed as mortality at 120 mg/kg, po bid for 3 weeks", "type": "organism-based", "parameters": "dose 120 mg/kg, route oral", "conditions": "in vivo, 504 h", "how_it_was_run": "as §3"}}, "note": "Active and inactive are the calls of the source. No cut-off for these calls is given here."}
{"molecule": "O=C(Nc1ccnn1-c1ccccc1)N1CCN2C(=O)N([C@H]3C[C@@H]3c3ccccc3)C(=O)[C@@H]2C1", "values": [{"measurement": "Activity", "setting": "Mus musculus [1]", "value": "< 10", "unit": "%"}, {"measurement": "AUC", "setting": "[2]", "value": 24, "unit": "µM·h"}, {"measurement": "half-life", "setting": "[3]", "value": 1.3, "unit": "h"}, {"measurement": "half-life", "setting": "[4]", "value": 2.5, "unit": "h"}, {"measurement": "AUC", "setting": "[5]", "value": 6.4, "unit": "µM·h"}, {"measurement": "growth inhibition (GI)", "setting": "Medulloblastoma cell [6]", "value": "Active"}, {"measurement": "Vd", "setting": "[7]", "value": 2.9, "unit": "L/kg"}, {"measurement": "IC50", "setting": "Protein smoothened [8]", "value": 18, "unit": "nM"}, {"measurement": "Activity", "setting": "Mus musculus [9]", "value": "Non-toxic"}, {"measurement": "Activity", "setting": "Mus musculus [10]", "value": "< 10", "unit": "%"}, {"measurement": "growth inhibition (GI)", "setting": "Medulloblastoma cell [11]", "value": "Active"}, {"measurement": "bioavailability", "setting": "[12]", "value": 82, "unit": "%"}, {"measurement": "bioavailability", "setting": "[13]", "value": 88, "unit": "%"}, {"measurement": "fraction unbound", "setting": "[14]", "value": 0.17}, {"measurement": "Vd", "setting": "[15]", "value": 1, "unit": "L/kg"}, {"measurement": "growth inhibition (GI)", "setting": "Medulloblastoma cell [16]", "value": "Active"}, {"measurement": "clearance", "setting": "Rattus norvegicus", "value": 43, "unit": "mL/min/kg"}, {"measurement": "AUC", "setting": "[17]", "value": 15, "unit": "µM·h"}, {"measurement": "growth inhibition (GI)", "setting": "Medulloblastoma cell [18]", "value": "Active"}, {"measurement": "Activity", "setting": "Mus musculus [19]", "value": "Non-toxic"}, {"measurement": "Activity", "setting": "Mus musculus [20]", "value": "< 10", "unit": "%"}, {"measurement": "clearance", "setting": "Canis familiaris", "value": 5.5, "unit": "mL/min/kg"}, {"measurement": "IC50", "setting": "Protein smoothened [21]", "value": 15, "unit": "nM"}, {"measurement": "Activity", "setting": "Mus musculus [22]", "value": "Non-toxic"}, {"measurement": "Activity", "setting": "Mus musculus [23]", "value": "Non-toxic"}, {"measurement": "Activity", "setting": "Mus musculus [24]", "value": "< 10", "unit": "%"}, {"measurement": "Activity", "setting": "Mus musculus [25]", "value": "< 10", "unit": "%"}, {"measurement": "Activity", "setting": "Mus musculus [26]", "value": "Non-toxic"}, {"measurement": "Activity", "setting": "Mus musculus [27]", "value": "Non-toxic"}, {"measurement": "inhibition in vivo at 80 mg/kg", "setting": "Mus musculus [28]", "value": "> 80", "unit": "%"}, {"measurement": "Activity", "setting": "Mus musculus [29]", "value": "Non-toxic"}, {"measurement": "Activity", "setting": "Mus musculus [30]", "value": "Non-toxic"}, {"measurement": "Activity", "setting": "Mus musculus [31]", "value": "Non-toxic"}, {"measurement": "growth inhibition (GI)", "setting": "Medulloblastoma cell [32]", "value": "Active"}, {"measurement": "Activity", "setting": "Mus musculus [33]", "value": "Non-toxic"}]}
